ChEMBL document CHEMBL5038587, “Synthesis of Methoxy-, Methylenedioxy-, Hydroxy-, and Halo-Substituted Benzophenanthridinone Derivatives as DNA Topoisomerase IB (TOP1) and Tyrosyl-DNA Phosphodiesterase 1 (TDP1) Inhibitors and Their Biological Activity for Drug-Resistant Cancer” (J Med Chem, 2021)
The source made the active and inactive calls. No cut-off for these calls is given here.

Tests used:
MCF7 [1] = assay: Cytotoxicity against human MCF-7/TDP1 cells assessed as cell growth inhibition after 72 hrs by MTT assay; format: functional
Procedure, shortened: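 MCF-7/TDP1 is a TDP1-overexpressing line made by transfecting parental MCF-7, grown in RPMI 1640 or DMEM with 10% FBS at 37 °C, 5% CO2. DMSO-dissolved compounds tested at five doses from 0.01 to 100 µM, read by MTT. GI50 (mean ± SD, at least three repeats) fitted by nonlinear regression against control.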

MCF7 [2] = assay: Synergistic cytotoxicity against human MCF7/TDP1 cells at 100 nM after 96 hrs by MTT assay; format: functional
MCF7 [3] = assay: Synergistic cytotoxicity against human MCF7 cells at 50 nM after 96 hrs in presence of 12-(2-(Dimethylamino)ethyl)-1,2-dihydroxy-[1,3]dioxolo[4',5':4,5]benzo[1,2-c]phenanthridine-13(12H)-one by MTT assay; format: functional
[4] = biological target: T1, Tyrosyl-DNA phosphodiesterase 1 (Homo sapiens, UniProt Q9NUW8); assay: Induction of TDP1-DNA complex formation in human MCF7 cells at 10 uM by ICE assay; format: cell-based
T1 sequence (Q9NUW8 whole entry): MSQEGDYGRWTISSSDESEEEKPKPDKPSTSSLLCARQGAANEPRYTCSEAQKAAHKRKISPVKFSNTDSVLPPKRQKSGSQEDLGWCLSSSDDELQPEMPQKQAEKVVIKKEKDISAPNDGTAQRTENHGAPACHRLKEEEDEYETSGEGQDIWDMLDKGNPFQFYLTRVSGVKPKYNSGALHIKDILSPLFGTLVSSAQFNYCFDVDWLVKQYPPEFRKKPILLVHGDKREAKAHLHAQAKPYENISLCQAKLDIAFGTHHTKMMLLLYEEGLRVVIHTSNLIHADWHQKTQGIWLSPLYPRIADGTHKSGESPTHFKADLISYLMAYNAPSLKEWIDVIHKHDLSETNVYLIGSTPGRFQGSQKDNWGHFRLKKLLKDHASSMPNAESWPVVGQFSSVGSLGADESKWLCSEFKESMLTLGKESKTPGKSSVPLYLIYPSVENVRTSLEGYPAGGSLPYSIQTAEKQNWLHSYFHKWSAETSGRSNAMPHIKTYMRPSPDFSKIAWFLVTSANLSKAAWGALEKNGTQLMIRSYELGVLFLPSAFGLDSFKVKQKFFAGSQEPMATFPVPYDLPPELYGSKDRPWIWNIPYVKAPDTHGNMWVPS
Procedure, shortened: (§1)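 Genomic DNA isolated with DNAzol and ethanol precipitation, then 2 µg slot-blotted onto nitrocellulose in 25 mM NaH2PO4 pH 6.5. Probed with rabbit anti-TDP1 (1:1000) overnight at 4 °C, then HRP secondary, with chemiluminescent read-out.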

MCF7 [5] = assay: Synergistic cytotoxicity against human MCF7 cells at 50 nM after 96 hrs by MTT assay; format: functional
MCF7 [6] = assay: Induction of DNA damage in human MCF7/TDP1 cells assessed as increase in gammaH2AX foci measured after 6 hrs by DAPI staining based immunofluorescence assay; format: functional
Procedure, shortened: (§2)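 Fixed in 4% paraformaldehyde, permeabilized with 0.5% Triton X-100, blocked in 5% goat serum. Stained with γH2AX antibody overnight at 4 °C, then Alexa 488 secondary plus DAPI 2 µg/mL. Foci counted by confocal microscopy, at least three independent repeats.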

MCF7 [7] = assay: Synergistic cytotoxicity against human MCF7/TDP1 cells at 100 nM after 96 hrs in presence of 12-(2-(Dimethylamino)ethyl)-1,2-dihydroxy-[1,3]dioxolo[4',5':4,5]benzo[1,2-c]phenanthridine-13(12H)-one by MTT assay; format: functional
MCF7 [8] = assay: Induction of DNA damage in human MCF7/TDP1 cells assessed as increase in gammaH2AX foci at 1 uM measured after 6 hrs by DAPI staining based immunofluorescence assay; format: functional; procedure, shortened: as §2
HCT-116 = assay: Cytotoxicity against human HCT-116 cells assessed as cell growth inhibition after 72 hrs by MTT assay; format: functional
Procedure, shortened: (§3)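 Cells kept in RPMI 1640 or DMEM with 10% FBS at 37 °C, 5% CO2. Compounds predissolved in DMSO, tested in a five-dose series from 0.01 to 100 µM for 72 h, then read by MTT. Percent viability inhibition is taken against control, and GI50 is fitted by nonlinear regression.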

MCF7 [9] = assay: Cytotoxicity against human MCF-7 cells assessed as cell growth inhibition after 72 hrs by MTT assay; format: functional
Procedure, shortened: (§4)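 Compounds predissolved in DMSO, tested in a five-dose series from 0.01 to 100 µM for 72 h, then read by MTT. Percent viability inhibition is taken against control, and GI50 is fitted by nonlinear regression.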

A549 = assay: Cytotoxicity against human A549 cells assessed as cell growth inhibition after 72 hrs by MTT assay; format: functional; procedure, shortened: as §3
DU-145 = assay: Cytotoxicity against human DU145 cells assessed as cell growth inhibition after 72 hrs by MTT assay; format: functional; procedure, shortened: as §4
[10] = Resistance index,ratio of GI50 for growth inhibition of human MCF-7/TDP1 cells to GI50 for growth inhibition of human MCF-7 cells; format: functional
Procedure, shortened: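 Resistance index is the MTT GI50 in TDP1-overexpressing MCF-7/TDP1 (transfected MCF-7) divided by the GI50 in parental MCF-7. GI50 values are mean ± SD of at least three experiments.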

MCF7 [11] = assay: Synergistic cytotoxicity against human MCF7/TDP1 cells assessed as combination index measured after 96 hrs in presence of TPT by MTT assay; format: functional
MCF7 [12] = assay: Synergistic cytotoxicity against human MCF7 cells assessed as combination index measured after 96 hrs in presence of TPT by MTT assay; format: functional
[13] = biological target: T2, DNA topoisomerase 1 (Homo sapiens) (UniProt P11387); assay: Inhibition of recombinant TOP1 (unknown origin) at 1 uM using 3'-[32P]-labeled 117 bp DNA oligonucleotides as substrate incubated for 20 mins by PAGE analysis relative to CPT
T2 sequence (whole entry): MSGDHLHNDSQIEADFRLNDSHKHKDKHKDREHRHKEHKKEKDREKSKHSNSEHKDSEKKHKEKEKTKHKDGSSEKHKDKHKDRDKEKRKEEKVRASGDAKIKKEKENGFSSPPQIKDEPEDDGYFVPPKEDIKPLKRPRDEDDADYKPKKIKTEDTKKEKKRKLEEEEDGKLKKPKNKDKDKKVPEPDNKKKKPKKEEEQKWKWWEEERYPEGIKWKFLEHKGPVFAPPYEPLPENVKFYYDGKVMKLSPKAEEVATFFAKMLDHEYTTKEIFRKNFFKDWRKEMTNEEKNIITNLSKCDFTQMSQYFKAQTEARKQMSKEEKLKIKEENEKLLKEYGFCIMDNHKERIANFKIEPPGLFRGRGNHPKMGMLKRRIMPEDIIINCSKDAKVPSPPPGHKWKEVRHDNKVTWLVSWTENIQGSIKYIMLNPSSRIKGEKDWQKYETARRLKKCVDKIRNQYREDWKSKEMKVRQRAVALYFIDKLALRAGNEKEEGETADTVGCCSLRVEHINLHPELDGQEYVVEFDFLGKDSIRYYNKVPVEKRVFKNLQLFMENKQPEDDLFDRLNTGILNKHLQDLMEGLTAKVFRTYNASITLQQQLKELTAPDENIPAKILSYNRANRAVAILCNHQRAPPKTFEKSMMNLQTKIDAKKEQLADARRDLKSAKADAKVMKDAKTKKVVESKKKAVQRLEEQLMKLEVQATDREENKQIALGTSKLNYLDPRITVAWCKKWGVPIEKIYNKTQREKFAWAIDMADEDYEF
Procedure, shortened: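 3'-[32P]-labeled 117 bp oligonucleotide (~2 nM) with recombinant TOP1 and compound, 25 °C, 20 min. Buffer: 10 mM Tris-HCl pH 7.5, 50 mM KCl, 5 mM MgCl2, 0.1 mM EDTA, BSA. Stopped with 0.5% SDS and run on 20% denaturing PAGE with phosphorimaging.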

MCF7 [14] = assay: Induction of apoptosis in human MCF7 cells assessed as early apoptotic cells at 1 uM measured after 24 hrs by Annexin V-FITC/propidium iodide staining based flow cytometry (Rvb=0.12%); format: functional
Procedure, shortened: (§5)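 MCF-7 cells (2×10^5 per dish) exposed to compound at 1, 2 or 4 µM for 24 h. Cells resuspended in binding buffer and stained with Annexin V-FITC plus propidium iodide for 15 min at 25 °C in the dark. Viable, early apoptotic, late apoptotic and necrotic fractions quantified by flow cytometry.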

MCF7 [15] = assay: Induction of apoptosis in human MCF7 cells assessed as early apoptotic cells at 2 uM measured after 24 hrs by Annexin V-FITC/propidium iodide staining based flow cytometry (Rvb=0.12%); format: functional; procedure, shortened: as §5
MCF7 [16] = assay: Induction of apoptosis in human MCF7 cells assessed as early apoptotic cells at 4 uM measured after 24 hrs by Annexin V-FITC/propidium iodide staining based flow cytometry(Rvb=0.12%); format: functional; procedure, shortened: as §5
[17] = biological target: T1, Tyrosyl-DNA phosphodiesterase 1; assay: Induction of TDP1-DNA complex formation in human MCF7/TDP1 cells at 10 uM by ICE assay; format: cell-based; procedure, shortened: as §1
MCF7 [18] = assay: Induction of apoptosis in human MCF7 cells assessed as necrotic cells at 1 uM measured after 24 hrs by Annexin V-FITC/propidium iodide staining based flow cytometry (Rvb=0.83%); format: functional; procedure, shortened: as §5
MCF7 [19] = assay: Induction of DNA damage in human MCF7/TDP1 cells assessed as decrease in TPT-induced gammaH2AX foci at 1 uM measured after 6 hrs by DAPI staining based immunofluorescence assay; format: functional; design: scale not given: the % may be the effect or the level left; procedure, shortened: as §2
MCF7 [20] = assay: Induction of apoptosis in human MCF7 cells assessed as late apoptotic cells at 2 uM measured after 24 hrs by Annexin V-FITC/propidium iodide staining based flow cytometry (Rvb=0%); format: functional; procedure, shortened: as §5
MCF7 [21] = assay: Induction of apoptosis in human MCF7 cells assessed as necrotic cells at 2 uM measured after 24 hrs by Annexin V-FITC/propidium iodide staining based flow cytometry; format: functional; procedure, shortened: as §5
MCF7 [22] = assay: Induction of apoptosis in human MCF7 cells assessed as viable cells at 1 uM measured after 24 hrs by Annexin V-FITC/propidium iodide staining based flow cytometry (Rvb=99.05%); format: functional; conditions: read-out: Activity; procedure, shortened: as §5
MCF7 [23] = assay: Induction of DNA damage in human MCF7 cells assessed as decrease in TPT-induced gammaH2AX foci at 2 uM measured after 6 hrs by DAPI staining based immunofluorescence assay; format: functional; design: scale not given: the % may be the effect or the level left; procedure, shortened: as §2
MCF7 [24] = assay: Induction of apoptosis in human MCF7 cells assessed as viable cells at 2 uM measured after 24 hrs by Annexin V-FITC/propidium iodide staining based flow cytometry (Rvb=99.05%); format: functional; conditions: read-out: Activity; procedure, shortened: as §5
MCF7 [25] = assay: Induction of apoptosis in human MCF7 cells assessed as late apoptotic cells at 1 uM measured after 24 hrs by Annexin V-FITC/propidium iodide staining based flow cytometry (Rvb=0%); format: functional; procedure, shortened: as §5
MCF7/TDP1 = assay: Induction of DNA damage in human MCF7/TDP1 cells assessed as decrease in gammaH2AX foci at 2 uM measured after 6 hrs by DAPI staining based immunofluorescence assay; design: scale not given: the % may be the effect or the level left
[26] = biological target: T1, Tyrosyl-DNA phosphodiesterase 1; assay: Induction of TDP1-DNA complex formation in human MCF7 cells at 10 to 100 uM in presence of TPT by ICE assay; format: cell-based; conditions: dose 10-100 µM; procedure, shortened: as §1
MCF7 [27] = assay: Induction of apoptosis in human MCF7 cells assessed as late apoptotic cells at 4 uM measured after 24 hrs by Annexin V-FITC/propidium iodide staining based flow cytometry (Rvb=0%); format: functional; procedure, shortened: as §5
MCF7 [28] = assay: Induction of apoptosis in human MCF7 cells assessed as necrotic cells at 4 uM measured after 24 hrs by Annexin V-FITC/propidium iodide staining based flow cytometry (Rvb=0.83%); format: functional; procedure, shortened: as §5
[29] = biological target: T1, Tyrosyl-DNA phosphodiesterase 1; assay: Induction of TDP1-DNA complex formation in human […] cells at 10 to 100 uM in presence of TPT by ICE assay; format: cell-based; conditions: dose 10-100 µM; procedure, shortened: as §1
MCF7 [30] = assay: Induction of DNA damage in human MCF7 cells assessed as decrease in TPT-induced gammaH2AX foci at 1 uM measured after 6 hrs by DAPI staining based immunofluorescence assay; format: functional; design: scale not given: the % may be the effect or the level left; procedure, shortened: as §2
MCF7 [31] = assay: Induction of DNA damage in human MCF7/TDP1 cells assessed as decrease in TPT-induced gammaH2AX foci at 2 uM measured after 6 hrs by DAPI staining based immunofluorescence assay; format: functional; design: scale not given: the % may be the effect or the level left; procedure, shortened: as §2
MCF7 [32] = assay: Induction of apoptosis in human MCF7 cells assessed as viable cells at 4 uM measured after 24 hrs by Annexin V-FITC/propidium iodide staining based flow cytometry (Rvb=99.05%); format: functional; conditions: read-out: Activity; procedure, shortened: as §5
[33] = biological target: T1, Tyrosyl-DNA phosphodiesterase 1; assay: Induction of TDP1-DNA complex formation in human MCF7 cells at 100 uM by ICE assay; format: cell-based; procedure, shortened: as §1

CC[C@@]1(O)C(=O)OCc2c1cc1n(c2=O)Cc2cc3c(CN(C)C)c(O)ccc3nc2-1 [TOPOTECAN]
GI50 (MCF7 [1]): 2.59 µM
Activity (MCF7 [2]): 19%
Activity (MCF7 [3]): 87%
Activity [4]: inactive
Activity (MCF7 [5]): 23%
Activity (MCF7 [6]): 34%
Activity (MCF7 [7]): 86%
Activity (MCF7 [8]): 34%

COc1cc2c(=O)n(CCN(C)C)c3c4cc5c(cc4ccc3c2cc1OC)OCO5
GI50 (MCF7 [1]): 7.42 µM
GI50 (HCT-116): 0.14 µM
GI50 (MCF7 [9]): 0.2 µM
GI50 (A549): 0.32 µM
GI50 (DU-145): 0.078 µM
RatioGI50 [10]: 19.9

CN(C)CCn1c(=O)c2c(O)c(O)ccc2c2ccc3cc4c(cc3c21)OCO4
GI50 (MCF7 [1]): 3.98 µM
CI (MCF7 [11]): <0.3
CI (MCF7 [12]): <0.3
inhibition [13]: 75%
Activity (MCF7 [14]): 28.99%
Activity (MCF7 [15]): 21.31%
Activity (MCF7 [16]): 26.53%
Activity [17]: Active
Activity [4]: inactive
Activity (MCF7 [18]): 0.16%
Activity (MCF7 [19]): 14%
Activity (MCF7 [20]): 24.3%
Activity (MCF7 [21]): 14.71%
viability at 1 µM (MCF7 [22]): 70.1%
Activity (MCF7 [23]): 18%
viability at 2 µM (MCF7 [24]): 39.7%
Activity (MCF7 [8]): 22%
Activity (MCF7 [25]): 0.73%
Activity (MCF7/TDP1): 28%
Activity [26]: Active
Activity (MCF7 [27]): 48.46%
Activity (MCF7 [28]): 9.31%
Activity [29]: Active
Activity (MCF7 [30]): 14%
GI50 (DU-145): 0.8 µM
Activity (MCF7 [31]): 18%
viability at 4 µM (MCF7 [32]): 15.7%
Activity [33]: Active

CC[C@@]1(O)C(=O)OCc2c1cc1n(c2=O)Cc2cc3ccccc3nc2-1 [CAMPTOTHECIN]
GI50 (MCF7 [1]): 3.21 µM
GI50 (HCT-116): 0.05 µM
GI50 (MCF7 [9]): 0.35 µM
GI50 (A549): 0.31 µM
